This is a sample that favours compounds with a hit; in the whole collection about 3.7% have one here.
KCNK9 inh: blocks the human KCNK9 two-pore domain potassium channel | B-score at 10 µM | Q9NPC2 | 310,000 tested, 1.2% active | HEK293 KCNK9, FluxOR thallium flux fluorescence; active compounds read low;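 active means ratio B-score over 3 SD below the library mean, with starting fluorescence within 5 SD of its mean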;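 further: negative B-score means less thallium flux so channel inhibition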
KCNQ1 inh: blocks the human KCNQ1 potassium channel; P51787; CHO-K1 KCNQ1, FluxOR thallium flux fluorescence; active compounds read high; B-score at 10 µM; 310,000 tested, 1.3% active; AID 2642;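 active means compounds whose thallium flux B-score, printed positive for inhibition, exceeds three library SD while starting fluorescence stays within three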;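 further: channel opened by potassium depolarization with thallium stimulus after 20 min compound exposure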
KCNK3 inh: human KCNK3 channel inhibition, primary screen. O14649. CHO-KCNK3 thallium flux, FluxOR fluorescence; active compounds read low. B-score at 10 µM. 340,000 tested, 0.84% active. AID 602410;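 active means B-score under library mean minus 4 SD, starting fluorescence ratio at most library mean plus 5 SD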;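 further: more negative B-score means stronger inhibition of thallium flux through KCNK3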
Target sequence (O14649 whole entry, looked up): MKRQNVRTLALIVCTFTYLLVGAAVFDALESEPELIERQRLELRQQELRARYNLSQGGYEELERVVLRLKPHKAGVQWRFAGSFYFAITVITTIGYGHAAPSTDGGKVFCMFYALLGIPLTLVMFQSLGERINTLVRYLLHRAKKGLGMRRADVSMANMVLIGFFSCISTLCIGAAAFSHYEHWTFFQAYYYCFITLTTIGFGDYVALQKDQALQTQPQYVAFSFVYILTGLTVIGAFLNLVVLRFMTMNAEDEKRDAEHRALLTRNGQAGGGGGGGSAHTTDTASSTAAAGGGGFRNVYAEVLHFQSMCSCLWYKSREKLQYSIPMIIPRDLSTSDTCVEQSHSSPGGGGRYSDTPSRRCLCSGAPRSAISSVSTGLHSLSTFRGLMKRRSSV
hERG rescue: hERG (human) protection from proarrhythmic block; Q12809; CHO-hERG, FluxOR thallium flux, dofetilide IC70 present; activation (rescue from dofetilide block), less the hit threshold, % at 10 µM; 310,000 tested, 0.51% active;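 active means activation above the mean of controls blocked by dofetilide plus 5 SD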;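 further: thallium influx through hERG after potassium depolarization seen as dye fluorescence rise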
Kir21 inh: blocks the mouse Kir2.1 inward-rectifier potassium channel; 310,000 tested, 0.85% active; HEK293-Kir2.1, FluxOR thallium flux fluorescence; active compounds read low; B-score at 10 µM; P35561;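 active means fluorescence ratio B-score at or below minus 3 SD of library scores, with starting-brightness B-score within 2 SD, cut at about -4.2 in these data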;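 further: channel flux triggered by added potassium and thallium sulfate stimulus; B-score of peak minus minimum fluorescence over baseline after thallium stimulus; more negative B-score means stronger Kir2.1 block with less thallium influx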
KCNQ1 pot: potentiates or activates the human KCNQ1 potassium channel. B-score at 10 µM. P51787. 310,000 tested, 0.35% active. CHO-K1 KCNQ1, thallium flux FluxOR fluorescence; active compounds read high. AID 2648;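 active means fluorescence ratio B-score, a plate-corrected score, at least three library SD, with initial intensity B-score within 5 SD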
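System: CHO-K1 cells stably expressing KCNQ1 / Medium: assay buffer for compound exposure, DMSO matched across wells / Reagent: thallium- and potassium-containing depolarizing buffer / Compound: one concentration, matched DMSO / Incubation: 20 min compound pretreatment at room temperature / Measured by: kinetic FluxOR fluorescence, 10 s baseline plus 110 s post-stimulus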
KCNK3 inh conf: confirmation of human KCNK3 two-pore domain potassium channel inhibitors; CHO-KCNK3 thallium flux, FluxOR fluorescence; 0% buffer, 100% carvedilol maximal block; AID 651638; shares compounds with KCNK3 inh; ratio percent of control, % at 10 µM; 2,400 tested, 99% active;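 active means ratio percent of control, averaged over triplicates, above buffer control mean plus 5 SD, cut at about 64% in these data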;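 further: ratio is the fluorescence rise from min to max over baseline after thallium stimulus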
KCNK3 uninduced: activity in cells without induced KCNK3 expression; AID 651747; shares compounds with KCNK3 inh; 2,400 tested, 40% active; non-induced KCNK3 parental cells, FluxOR thallium flux; active compounds read low; thallium flux ratio (lower = more inhibition) at 10 µM;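 active means thallium flux ratio, averaged over three wells, more than 5 SD below the buffer control mean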;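 further: host cells are CHO cells without KCNK3 induction; ratio is peak minus trough fluorescence over baseline then normalized to buffer controls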
* marks the source's active call; other numbers are inactive results; i = inactive; nt = not tested or not shown.

SMILES	KCNK9 inh	KCNQ1 inh	KCNK3 inh	hERG rescue	Kir21 inh	KCNQ1 pot	KCNK3 inh conf	KCNK3 uninduced
Cc1[nH]c(C)c(S(=O)(=O)NCc2ccc(OC(C)C)cc2)c1C(=O)N1CCCC1	i	i	i	-10	0.27	i	nt	nt
COc1cccc2cc(-c3cn4ccc(C)cc4n3)c(=O)oc12	i	i	i	-13	-0.11	i	nt	nt
N#C/C(=N\Nc1cccc(C(F)(F)F)c1)C(=O)c1ccsc1	i	i	i	-12	-1.1	i	nt	nt
COc1ccc(C(=O)N/N=C(/C)c2cccc(NC(=O)c3ccccc3F)c2)cc1	i	i	i	-11	-0.76	i	nt	nt
CCOC(=O)C1=C(C)NC(C)=C(C(=O)OC)C1c1cccc([N+](=O)[O-])c1 (centres undefined)	i	i	i	-8	1.2	i	nt	nt
CN(C)S(=O)(=O)Oc1ccsc1C(=O)Nc1cccc(Cl)c1Cl	i	i	-9.1*	-6	-0.07	i	88*	i
O=C1c2cccc3cccc(c23)C(=O)N1CC1CCN(CC(O)COc2ccc3ccccc3c2)CC1 (centres undefined)	i	i	-9.9*	-17	-1.6	i	101*	0.15*
Cc1ccc2nc(-c3ccc(NC(=S)NC(=O)C(C)C)cc3)sc2c1	i	i	i	-7	-1.1	i	nt	nt
CCCc1cc(=O)[nH]c(SCC(=O)NC(=O)c2ccccc2)n1	i	i	i	-9	0.12	i	nt	nt
COc1ccc(N2CCN(C(=O)c3ccc(COc4ccc([N+](=O)[O-])cc4)o3)CC2)cc1	i	i	i	-5	-1.2	i	nt	nt
CCN1N=C(c2ccccc2)Cn2c1nc1ccccc12	i	i	-9.4*	-14	0.2	i	88*	i
COc1cc(CN(C)CC2CCCN(CCc3ccc(F)cc3)C2)c(Cl)cc1O (centres undefined)	i	i	-9.6*	-9	0.83	i	80*	i
Cc1nn(CCCC(=O)Nc2cc(Oc3ccccc3)cc([N+](=O)[O-])c2)c(C)c1[N+](=O)[O-]	i	i	-8.8*	-6	-1.2	i	124*	0.14*
CCN(C(=O)C1CCCN1S(=O)(=O)c1ccc2c(c1)n(C)c(=O)c(=O)n2C)c1ccccc1 (centres undefined)	i	i	i	-6	0.81	i	nt	nt
O=C1C=C(O)c2[nH]c(=O)ccc2C1=O	nt	nt	i	nt	nt	nt	nt	nt
COc1ccc(/C=N/NC(=O)c2cccs2)c2ccccc12	i	i	-11*	-14	3.6	i	115*	0.15*
Cc1cc(F)ccc1S(=O)(=O)NCC(c1ccc2c(c1)OCO2)N1CCOCC1 (centres undefined)	i	i	-11*	-15	0.2	i	70*	i
Cc1c(NC(=S)NC(=O)c2sc3ccccc3c2Cl)cccc1C(=O)O	i	i	i	0	0.82	i	nt	nt
CC1(C)CC(=O)C2=C(C1)NC1=C(C(=O)c3ccccc31)C2c1ccc(O)cc1 (centres undefined)	i	i	i	-3	-0.01	i	nt	nt
O=C(CNC(=O)c1cccc(F)c1)OCCOc1cccc(Cl)c1	i	i	-8.7*	-17	1.1	i	104*	i
CN(CC(=O)Nc1c(Cl)cccc1Cl)C(=O)c1cccn1C	i	i	i	-4	0.35	i	nt	nt
COc1ccc(Cl)cc1NC(=O)CN(C)CC(=O)Nc1ccccc1-c1ccccc1	i	i	-9.7*	0	1.6	i	99*	i
CCN1/C(=C/C=C/C=C/C=C/c2sc3ccccc3[n+]2CC)Sc2ccccc21	i	i	i	-33	0.83	i	nt	nt
O=C(NC(Cc1ccccc1)c1ccc2c(c1)OCCCO2)c1ccccc1F (centres undefined)	i	i	i	-9	0.58	i	nt	nt
CC1(c2ccc3ccccc3c2)NC(=O)N(CC(=O)N2CCN(Cc3ccc(C#N)cc3)CC2)C1=O (centres undefined)	nt	nt	i	nt	nt	nt	nt	nt
SMILES	KCNK9 inh	KCNQ1 inh	KCNK3 inh	hERG rescue	Kir21 inh	KCNQ1 pot	KCNK3 inh conf	KCNK3 uninduced
COc1ccc(Cl)cc1NC(=O)CN(C)CC(=O)Nc1ccccc1C(F)(F)F	i	i	-9.1*	-21	0.2	i	102*	i
CCCc1nn(-c2cc(Cl)ccc2OC)c2c1C(=O)CC(C)(C)C2	i	i	-11*	-8	-1.2	i	87*	i
CCOC(=O)C1CCCN(C(=O)c2cc(-c3ccc(C)cc3)nc3ccccc23)C1 (centres undefined)	i	i	-9.7*	-31	0.91	i	108*	i
c1ccc(-c2ccccc2OCCOCCN2CCCCC2)cc1	i	i	i	-4	-2	i	nt	nt
Cc1ccc(S(=O)(=O)CCC(=O)c2cccc([N+](=O)[O-])c2)cc1	i	i	-9.5*	-26	-9.5*	i	114*	0.12*
O=C(CSc1ccc(Cl)cc1Cl)N1CCC(c2nc3ccccc3s2)CC1	i	i	-15*	-7	-1.3	i	124*	i
CCOc1ncccc1C(=O)OCC(=O)Nc1ccc(C(N)=O)cc1	i	i	i	-10	0.37	i	nt	nt
CCOC(=O)c1c2c(c(=S)n(-c3ccccc3)c1N)CCC2	i	i	-10*	-9	1.3	i	123*	0.11*
Brc1ccccc1OCCNCc1ccccc1	i	i	i	-9	-1.3	i	nt	nt
Cc1ccc(SCC(=O)N2c3ccccc3Sc3ccccc32)cc1	i	i	-9.6*	-8	0.08	i	105*	0.16*
CC(Oc1ccc(Br)cc1)C(=O)N1CCc2ccccc21 (centres undefined)	i	i	i	-12	0.51	i	nt	nt
C=C1CC[C@@H]2[C@](C)(CCC[C@@]2(C)/C=C/[C@@H](O)C(C)(C)O)[C@H]1CC(=O)NCCS(=O)(=O)O	nt	nt	i	nt	nt	nt	nt	nt
CC1=C(C(=O)OC(C)C)C(c2ccc(C)o2)C(C(=O)OC(C)C)=C(C)N1	i	i	-9.4*	-11	0.17	i	113*	0.14*
S=C(NCc1ccco1)N1CCN(C(c2ccccc2)c2ccccc2)CC1	-7.8*	i	-12*	-4	1.5	i	135*	0.15*
CCc1nn(C(C)C(=O)N(C)Cc2ccccc2)c(=O)c2cc3occc3n12 (centres undefined)	i	i	i	-9	-0.99	i	nt	nt

Screening data: PubChem BioAssay, Johns Hopkins Ion Channel Center
